Measured values: ChEMBL document CHEMBL4689842, “EUbOPEN Chemogenomics Library wave 1” (2021)

System: U2OS
Assay: Multiplex assay against U2OS
Type: toxicity, cell-based
Conditions: human
How it was run: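 Live cells carried four stains from seeding: Hoechst33342, BioTracker Green Microtubule Cytoskeleton Dye, MitoTracker Red and Annexin V Alexa Fluor 680. They were imaged on a CQ1 microscope at 37°C and 5% CO2 after compound addition. Using CellPathfinder machine-learning gating, cells were split into Hoechst high-intensity objects or normal cells, normal cells into healthy, pyknosed or fragmented nuclei, and pyknosed cells into mitotic or apoptotic; tubulin, mitochondrial-mass and membrane-permeability phenotypes are per cents of healthy-nucleus cells.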

[1] = 12 h, 1 µM, compound concentration 1 uM, replicate 1
[2] = 12 h, 1 µM, compound concentration 1 uM, replicate 2
[3] = 12 h, 10 µM, compound concentration 10 uM, replicate 1
[4] = 12 h, 10 µM, compound concentration 10 uM, replicate 2
[5] = 24 h, 1 µM, compound concentration 1 uM, replicate 1
[6] = 24 h, 1 µM, compound concentration 1 uM, replicate 2
[7] = 24 h, 10 µM, compound concentration 10 uM, replicate 1
[8] = 24 h, 10 µM, compound concentration 10 uM, replicate 2
[9] = 48 h, 1 µM, compound concentration 1 uM, replicate 1
[10] = 48 h, 1 µM, compound concentration 1 uM, replicate 2
[11] = 48 h, 10 µM, compound concentration 10 uM, replicate 1
[12] = 48 h, 10 µM, compound concentration 10 uM, replicate 2

COc1cccc([C@@H](C)NCCCc2ccccc2Cl)c1.Cl [TECALCET HYDROCHLORIDE]
Population Apoptotic (%) [1]: 50%
Population Fragmented Nuclei (%) [1]: 22%
Population Healthy Nuclei (%) [1]: 72%
Population Hoechst High Intensity Objects (%) [1]: 32%
Population Membrane Permeable-Phenotype (%) [1]: 3%
Population Mitochondria Different-Phenotype (%) [1]: 34%
Population Mitotic Cells (%) [1]: 50%
Population Normal (%) [1]: 67%
Population Pyknosed Nuclei (%) [1]: 5%
Population Tubulin-Different-Phenotype (%) [1]: 30%
Total Cell Count [1]: 188
Population Apoptotic (%) [2]: 16%
Population Fragmented Nuclei (%) [2]: 10%
Population Healthy Nuclei (%) [2]: 81%
Population Hoechst High Intensity Objects (%) [2]: 10%
Population Membrane Permeable-Phenotype (%) [2]: 6%
Population Mitochondria Different-Phenotype (%) [2]: 20%
Population Mitotic Cells (%) [2]: 83%
Population Normal (%) [2]: 89%
Population Pyknosed Nuclei (%) [2]: 8%
Population Tubulin-Different-Phenotype (%) [2]: 18%
Total Cell Count [2]: 70
Population Apoptotic (%) [3]: 62%
Population Fragmented Nuclei (%) [3]: 11%
Population Healthy Nuclei (%) [3]: 64%
Population Hoechst High Intensity Objects (%) [3]: 8%
Population Membrane Permeable-Phenotype (%) [3]: 6%
Population Mitochondria Different-Phenotype (%) [3]: 86%
Population Mitotic Cells (%) [3]: 37%
Population Normal (%) [3]: 91%
Population Pyknosed Nuclei (%) [3]: 23%
Population Tubulin-Different-Phenotype (%) [3]: 90%
Total Cell Count [3]: 53
Population Apoptotic (%) [4]: 41%
Population Fragmented Nuclei (%) [4]: 7%
Population Healthy Nuclei (%) [4]: 75%
Population Hoechst High Intensity Objects (%) [4]: 5%
Population Membrane Permeable-Phenotype (%) [4]: 18%
Population Mitochondria Different-Phenotype (%) [4]: 90%
Population Mitotic Cells (%) [4]: 58%
Population Normal (%) [4]: 94%
Population Pyknosed Nuclei (%) [4]: 17%
Population Tubulin-Different-Phenotype (%) [4]: 96%
Total Cell Count [4]: 83
Population Apoptotic (%) [5]: 44%
Population Fragmented Nuclei (%) [5]: 22%
Population Healthy Nuclei (%) [5]: 57%
Population Hoechst High Intensity Objects (%) [5]: 26%
Population Membrane Permeable-Phenotype (%) [5]: 3%
Population Mitochondria Different-Phenotype (%) [5]: 30%
Population Mitotic Cells (%) [5]: 55%
Population Normal (%) [5]: 73%
Population Pyknosed Nuclei (%) [5]: 20%
Population Tubulin-Different-Phenotype (%) [5]: 19%
Total Cell Count [5]: 239
Population Apoptotic (%) [6]: 77%
Population Fragmented Nuclei (%) [6]: 8%
Population Healthy Nuclei (%) [6]: 80%
Population Hoechst High Intensity Objects (%) [6]: 8%
Population Membrane Permeable-Phenotype (%) [6]: 6%
Population Mitochondria Different-Phenotype (%) [6]: 6%
Population Mitotic Cells (%) [6]: 22%
Population Normal (%) [6]: 91%
Population Pyknosed Nuclei (%) [6]: 10%
Population Tubulin-Different-Phenotype (%) [6]: 12%
Total Cell Count [6]: 95
Population Apoptotic (%) [7]: 50%
Population Fragmented Nuclei (%) [7]: 12%
Population Healthy Nuclei (%) [7]: 63%
Population Hoechst High Intensity Objects (%) [7]: 12%
Population Membrane Permeable-Phenotype (%) [7]: 10%
Population Mitochondria Different-Phenotype (%) [7]: 81%
Population Mitotic Cells (%) [7]: 50%
Population Normal (%) [7]: 87%
Population Pyknosed Nuclei (%) [7]: 23%
Population Tubulin-Different-Phenotype (%) [7]: 79%
Total Cell Count [7]: 61
Population Apoptotic (%) [8]: 35%
Population Fragmented Nuclei (%) [8]: 8%
Population Healthy Nuclei (%) [8]: 70%
Population Hoechst High Intensity Objects (%) [8]: 8%
Population Membrane Permeable-Phenotype (%) [8]: 24%
Population Mitochondria Different-Phenotype (%) [8]: 91%
Population Mitotic Cells (%) [8]: 64%
Population Normal (%) [8]: 91%
Population Pyknosed Nuclei (%) [8]: 20%
Population Tubulin-Different-Phenotype (%) [8]: 92%
Total Cell Count [8]: 97
Population Apoptotic (%) [9]: 83%
Population Fragmented Nuclei (%) [9]: 29%
Population Healthy Nuclei (%) [9]: 60%
Population Hoechst High Intensity Objects (%) [9]: 20%
Population Membrane Permeable-Phenotype (%) [9]: 8%
Population Mitochondria Different-Phenotype (%) [9]: 34%
Population Mitotic Cells (%) [9]: 16%
Population Normal (%) [9]: 79%
Population Pyknosed Nuclei (%) [9]: 10%
Population Tubulin-Different-Phenotype (%) [9]: 14%
Total Cell Count [9]: 378
Population Apoptotic (%) [10]: 63%
Population Fragmented Nuclei (%) [10]: 6%
Population Healthy Nuclei (%) [10]: 84%
Population Hoechst High Intensity Objects (%) [10]: 7%
Population Membrane Permeable-Phenotype (%) [10]: 12%
Population Mitochondria Different-Phenotype (%) [10]: 15%
Population Mitotic Cells (%) [10]: 36%
Population Normal (%) [10]: 92%
Population Pyknosed Nuclei (%) [10]: 9%
Population Tubulin-Different-Phenotype (%) [10]: 18%
Total Cell Count [10]: 153
Population Apoptotic (%) [11]: 77%
Population Fragmented Nuclei (%) [11]: 18%
Population Healthy Nuclei (%) [11]: 54%
Population Hoechst High Intensity Objects (%) [11]: 11%
Population Membrane Permeable-Phenotype (%) [11]: 7%
Population Mitochondria Different-Phenotype (%) [11]: 55%
Population Mitotic Cells (%) [11]: 22%
Population Normal (%) [11]: 88%
Population Pyknosed Nuclei (%) [11]: 27%
Population Tubulin-Different-Phenotype (%) [11]: 62%
Total Cell Count [11]: 73
Population Apoptotic (%) [12]: 54%
Population Fragmented Nuclei (%) [12]: 10%
Population Healthy Nuclei (%) [12]: 60%
Population Hoechst High Intensity Objects (%) [12]: 4%
Population Membrane Permeable-Phenotype (%) [12]: 36%
Population Mitochondria Different-Phenotype (%) [12]: 82%
Population Mitotic Cells (%) [12]: 45%
Population Normal (%) [12]: 95%
Population Pyknosed Nuclei (%) [12]: 29%
Population Tubulin-Different-Phenotype (%) [12]: 73%
Total Cell Count [12]: 130
